Test: Toxicity liver stage against HepG2, at 10uM
Assay type: cell-based
Parameters: test concentration 10 uM, cell line HepG2-A16-CD81EGFP
Details: human, HepG2-A16-CD81EGFP cells; read-out: INHIBITION
Procedure, shortened: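 Uninfected HepG2-A16-CD81EGFP cells, 3 × 10^3 per well, 1536-well, plated on prespotted compound at 10 μM final, parasite-free screening media added to match infected plates; puromycin 10 μM positive, DMSO 0.5% negative; run in parallel with 48 h PbLuc assay at 37 °C, 5% CO2; viability by CellTiter-Glo luminescence, normalized to controls.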

In order of falling cytotoxicity at 10 µM:
1. COc1cccc(C2CCN(c3ccc4cc[nH]c4n3)C2)c1OC (stereo not drawn)  50.2%
2. CCS(=O)(=O)CCNC1CCN(c2nc3ccc(Cl)cc3s2)CC1  32%
3. Cn1cnc2ccc(NC(=O)CC3CCN(S(C)(=O)=O)CC3)cc21  22.6%
4. Cn1cc(CN2CC[C@H](O)[C@@H](n3ccc(=O)[nH]c3=O)CC2)cn1  20.4%
5. N#Cc1c2n(c3c(N)ncnc13)CCCCC2  15.1%
6. O=c1cc(CN(CCO)C2CC2)nc2ccc(Br)cn12  12.5%
7. Cc1ccc2ncnc(N3CCOCC3c3c(C)nn(C)c3C)c2c1 (stereo not drawn)  12.2%
8. CC(C)CCN1CCN(c2ncnc3nc(N)ccc23)CC1  11.5%
9. CC(C)(C)C(=O)N1CCC2(CNS(=O)(=O)c3cnccc3O2)C1 (stereo not drawn)  10.2%
10. COC(=O)c1cccc(C(=O)N(C)Cc2cccc(O)c2)c1  9.85%
11. Cc1cnc(CC2COCCN(C(=O)CN3CCOCC3)C2)cn1 (stereo not drawn)  9.07%
12. Cc1ccc(NC(=O)Cn2cc(I)cn2)cc1  9.06%
13. COCC1CC2(CCN(C(N)=O)CC2)CN1Cc1csc(C)n1 (stereo not drawn)  8.98%
14. CCN(CC)CCNC(=O)c1ccc(-n2ccc3ccccc32)s1  8.01%
15. CN(C)CCN1Cc2ncn(C)c2C(COCC(=O)N(C)C)C1 (stereo not drawn)  7.83%
16. COc1ccc(-c2nc(CCNC(=O)NC3CCC(O)CC3)co2)cc1 (stereo not drawn)  7.66%
17. CN1CC(=O)N(c2cnn(C)c2)CC12CCN(CC1CC1)C2 (stereo not drawn)  7.6%
18. CN1CCN(C(C)(C)CNC(=O)C2CCCN2S(C)(=O)=O)CC1 (stereo not drawn)  7.45%
19. Cc1c(F)cccc1S(=O)(=O)Nc1noc(C(C)C)n1  7.21%
20. COCCN(C)C(=O)Nc1ccc2c(ccn2CC(=O)N(C)C)c1  6.71%
21. Cc1nc(C(C)C)sc1C(=O)N1CCN(C2CCSCC2)CC1  6.62%
22. CN(C)C(=O)[C@H]1C[C@H]2CN(c3ncccn3)C[C@@H]1O2  6.1%
23. c1c2c(nn1CC1CCOCC1)C(CNC1CCOCC1)OCC2 (stereo not drawn)  5.83%
24. CN(C)CCOCC1CN(C(=O)c2cccnc2)Cc2ccnn2C1 (stereo not drawn)  5.57%
25. CCn1ncc2c1C(COC)CN(Cc1ccc(C)o1)C2 (stereo not drawn)  5.41%
26. Cc1c[nH]nc1C1CCN(c2cnccn2)C1 (stereo not drawn)  5.3%
27. COc1ccc(C(=O)NCCCn2ccnc2)c(OC)n1  4.99%
28. O=C1Nc2ccccc2C12CCCN(Cc1ccncc1)C2 (stereo not drawn)  4.32%
29. O=C(Cn1cnc(-c2ccccc2)cc1=O)Nc1ccncc1  3.48%
30. Cc1cccc(CN2C[C@H](OCc3csc(C)n3)[C@H]3COC[C@H]32)n1  3.22%
31. COc1ccc(OCCN(C)S(=O)(=O)N2CCOCC2)cc1  3.11%
32. O=C(c1ccc(F)cc1)N1C[C@H]2CCC[C@@]2(COCc2ccccn2)C1  2.06%
33. COCCn1cc(NCc2cn(C)nc2-c2ccncc2)cn1  2.03%
34. COc1cccc(CN2CCC3(CC(Nc4ccncn4)C3)C2)c1F (stereo not drawn)  1.69%
35. CCN1CCN(S(=O)(=O)N2CCCCCC2)[C@H]2CS(=O)(=O)C[C@H]21  1.58%
36. O=C(Cn1cc(I)cn1)N1CCNC1=O  1.53%
37. CCOCc1ncn2c1CN(S(=O)(=O)c1ccc(F)cc1)CC2  1.29%
38. Cc1cc(NC(C)Cc2cccs2)n2nccc2n1 (stereo not drawn)  1.22%
39. CN(C)c1ccc2c(c1)CN(C(=O)c1ccnnc1)C2c1cnco1 (stereo not drawn)  0.841%
40. Cc1ccccc1NC(=O)CNC(C)COc1ccccc1 (stereo not drawn)  -0.264%
41. O=C1N(CC2CC2)CCC12CCN(Cc1ccoc1)CC2  -0.302%
42. CCOc1ncccc1-c1cc2c(cc1C(N)=O)OCO2  -0.421%
43. CN1C(=O)COc2ccc(NC(=O)CCc3nc4cccnc4[nH]3)cc21  -1.23%
44. Cc1ncc2c(n1)CN(Cc1cccc3c1OCCO3)CC2  -1.31%
45. CCn1cnnc1CN(C)Cc1nc(-c2cc(OC)ccc2F)oc1C  -1.32%
46. Cc1nc(C(=O)N2CCOC(c3nc(C(C)C)n[nH]3)C2)c[nH]1 (stereo not drawn)  -1.58%
47. N#Cc1ccc(F)c(CNc2ccc(F)cc2OCCO)c1  -1.98%
48. CNC(=O)CN1CCC(NC(=O)Cc2ccccc2OC(C)C)CC1  -2.14%
49. CCn1ccnc1CN(C)c1cc(C2CCCNC2)nc(C)n1 (stereo not drawn)  -2.48%
50. CCn1nnc2c1C(COCCN(C)C)CN(S(C)(=O)=O)C2 (stereo not drawn)  -2.69%
51. COc1cccc(CN2CCN(C(=O)Nc3nc(C)ns3)CC2=O)c1  -3.05%
52. CCN(CC)C(=O)[C@@H]1C[C@@H](NC(=O)c2ccn(C(C)(C)C)c2)CN1C  -4.12%
53. COc1ncnc(N(C)C)c1NC(=O)Cc1c[nH]c2ccc(F)cc12  -4.2%
54. COc1c(C)cnc(CNC(=O)CCOCC(C)C)c1C  -4.44%
55. C=C(C)CN1CCCC1c1nc(Cc2ccc(F)cc2)no1 (stereo not drawn)  -4.9%
56. CCn1nnc2c1C(COCC(=O)N(C)C)CN(Cc1ccco1)C2 (stereo not drawn)  -4.96%
57. O=C(c1ccncc1F)N1CCOC(c2cccc(O)c2)C1 (stereo not drawn)  -4.97%
58. COc1cccc(S(=O)(=O)N2CCCCC2CCN2CCOCC2)c1 (stereo not drawn)  -5.31%
59. O=C(CCc1cc2n(n1)CCCNC2)NCCCSC1CCCCC1  -5.52%
60. CCN(CC)S(=O)(=O)c1cnccc1N1CCN(C(C)C)CC1  -5.57%
61. CNC(=O)C1CCCN(C(=O)OC)C1 (stereo not drawn)  -6.06%
62. Cn1cc(CN2CCc3c(COCC4CC4)cncc3C2)cn1  -6.33%
63. CCSc1ncc(CN2C[C@@H]3CC[C@H]2CN(C2CCOCC2)C3)cn1  -6.38%
64. CCCc1cc(NCc2cc(C)on2)n2nccc2n1  -6.85%
65. COCCOc1ccc(NC(=O)C2CC(=O)N(C3CC3)C2)cn1 (stereo not drawn)  -6.93%
66. Cc1nc(C)c(C(=O)NCCNC(=O)Cc2ccccc2)s1  -7.89%
67. CC(C)c1nc(C2CCCN2C(=O)c2ccc(N(C)C)nn2)no1 (stereo not drawn)  -8.11%
68. Cc1nc(N)ncc1C(=O)N1CCCC(CCc2ccc(F)cc2)C1 (stereo not drawn)  -8.3%
69. CN(C)c1cccc(C(=O)Nc2cnn(Cc3ccncc3)c2)c1  -9.19%
70. CCc1nc(CN2CCN(C(C)c3nc(C4CC4)no3)CC2)no1 (stereo not drawn)  -9.45%
71. COc1c(C)cnc(CN2CCOC(CNc3cccnn3)C2)c1C (stereo not drawn)  -10.5%
72. COCC1CC2(CCN(C(=O)c3cc(C)oc3C)CC2)CN1C(C)C (stereo not drawn)  -11.4%
73. O=S(=O)(c1c(F)cccc1F)N1CCC(Cn2cccn2)CC1  -11.9%
74. CCCS(=O)(=O)NCc1ncc(C)c(OC)c1C  -12.9%
75. COc1cccc(CNCC2CN(C)CCO2)c1 (stereo not drawn)  -15.2%
76. Cc1nc(C2CCCN2C(=O)Cc2ccc(F)cc2)ncc1C(N)=O (stereo not drawn)  -18.2%
77. CN(C)c1nccc(C2CCCN2S(=O)(=O)c2cn(C)cn2)n1 (stereo not drawn)  -20.2%
78. Cc1cncc(C(=O)N2CCN(c3cnn(C)c(=O)c3)CC2)c1  -20.4%
79. CNc1cc(C2CCCN2Cc2ccc(OCC(=O)O)cc2)ccn1 (stereo not drawn)  -21.9%
80. CC(C)c1ncc(CN2CCOC(C(=O)Nc3ccccc3)C2)cn1 (stereo not drawn)  -25.3%
81. CC(C)Cc1cc(CNC(=O)c2cccc3c2NCCC3)no1  -50.7%
82. COc1cc(N2CC[C@@H](O)[C@@H]2Cc2cccnc2)ncn1  -77.9%
83. Cc1occc1C(=O)N1CCO[C@H]2[C@H](Oc3cccnc3)CC[C@@H]21  -93.4%

— ChEMBL document CHEMBL4513216, “Probing the Open Global Health Chemical Diversity Library for Multistage-Active Starting Points for Next-Generation Antimalarials” (ACS Infect Dis, 2020)
